Results published in ChEMBL document CHEMBL1141579, “Synthesis, cytostatic, and antiviral activity of novel 6-[2-(dialkylamino)ethyl]-, 6-(2-alkoxyethyl)-, 6-[2-(alkylsulfanyl)ethyl]-, and 6-[2-(dialkylamino)vinyl]purine nucleosides” (Bioorg Med Chem, 2008).
pEC50, pIC50: −log10 of the molar value. Calls of active or inactive are those of the source. No cut-off for these calls is given here.

Assays:
[1] = test system: CCRF-CEM; assay: Cytostatic activity against human CCRF-CEM cells ATCC CCL 119 assessed as growth reduction after 72 hrs; format: functional, cell-based
How it was run: (§1)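 Cells grown in RPMI 1640 with foetal calf serum in 24-well plates. Counted in a haematological analyzer 72 h after drug addition. Inhibition expressed as IC50.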

[2] = test system: L1210; assay: Cytostatic activity against mouse L1210 cells ATCC CCL219 assessed as growth reduction after 72 hrs; format: functional, cell-based; details: for pIC50: L1210, 72 h; how it was run: as §1
[3] = test system: HL-60; assay: Cytostatic activity against human HL60 cells ATCC CCL 240 assessed as growth reduction after 72 hrs; format: functional, cell-based; details: for pIC50: HL-60, 72 h; how it was run: as §1
[4] = test system: Hepatitis C virus; assay: Antiviral activity against HCV 1b Con1 replicon in Huh7 cells; format: functional, organism-based, Hepatitis C virus subtype 1b; details: Huh-7
How it was run: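 Con-1/lucneo replicon cells seeded at 8 × 10^3 per well in medium without Geneticin. Compounds serially diluted in DMSO and added 1:200 (0.5% DMSO final). Incubated 3 days at 37 C. Cells lysed and luciferase activity read by luminometer. EC50 by non-linear regression, N = 2.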

[5] = Cytotoxicity against human Huh7 cells harboring con1 replicon after 3 days by MTT assay; format: cell-based, Huh-7
How it was run: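 Con-1 replicon-bearing Huh-7 cells were seeded at 8 · 10^3 cells per well in medium without Geneticin. Compound was serially diluted in 100% DMSO and added 1:200, giving 0.5% DMSO final. Cells were incubated at 37 C for 3 days. Toxicity was read at the end, in duplicate (N = 2).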

[6] = Cytotoxicity against human MT4 cells after 5 days; format: cell-based
How it was run: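 MT-4 cells were seeded at 2 · 10^3 cells/well. Compounds were serially diluted in culture medium and cells were incubated for 5 days. Survival was measured by CellTiter Glo luminescence, in duplicate (N = 2).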

[7] = test system: CCRF-CEM; assay: Cytostatic activity against human CCRF-CEM cells ATCC CCL 119 assessed as cell viability by XTT test; format: functional, cell-based
How it was run: (§2)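 Cell viability quantified by the XTT spectrophotometric assay. Inhibition expressed as IC50.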

[8] = test system: HL-60; assay: Cytostatic activity against human HL60 cells ATCC CCL 240 assessed as cell viability by XTT test; format: functional, cell-based; how it was run: as §2
[9] = test system: HL-60; assay: Cell cycle arrest in human HL60 cells assessed as accumulation in G1 phase at 4.5 uM relative to control; format: functional
How it was run: (§3)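 HL-60 cells treated at the stated concentration, then fixed in ethanol. Stained with propidium iodide in buffer containing RNase A and analysed by flow cytometry. Result given as the ratio of the treated to the control cell fraction in each phase (G1, S, G2/M).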

[10] = test system: HL-60; assay: Cell cycle arrest in human HL60 cells assessed as accumulation in S phase at 4.5 uM relative to control; format: functional; how it was run: as §3
[11] = test system: HL-60; assay: Cell cycle arrest in human HL60 cells assessed as accumulation in G2/M phase at 4.5 uM relative to control; format: functional; how it was run: as §3
[12] = test system: HL-60; assay: Cell cycle arrest in human HL60 cells assessed as accumulation in S phase at 18 uM relative to control; format: functional; how it was run: as §3
[13] = test system: HL-60; assay: Cell cycle arrest in human HL60 cells assessed as accumulation in G2/M phase at 18 uM relative to control; format: functional; how it was run: as §3
[14] = test system: HL-60; assay: Cell cycle arrest in human HL60 cells assessed as accumulation in G1 phase at 18 uM relative to control; format: functional; how it was run: as §3

SMILES | Activity [1] | Activity [2] | Activity [3] | pEC50 [4] | CC50 at 72 h [5] [µM] | CC50 at 120 h [6] [µM] | pIC50 [1] | pIC50 [7] | pIC50 [8] | pIC50 [2] | pIC50 [3] | Activity [9] | Activity [10] | Activity [11] | Activity [12] | Activity [13] | Activity [14]
CN(C)CCc1ncnc2c1ncn2[C@@H]1O[C@H](CO)[C@@H](O)[C@H]1O | inactive | inactive | inactive | 5.15 | 20 | – | – | – | – | – | – | – | – | – | – | – | –
COCCc1ncnc2c1ncn2[C@@H]1O[C@H](CO)[C@@H](O)[C@H]1O | inactive | inactive | inactive | 4.40 | > 100 | 13 | – | – | – | – | – | – | – | – | – | – | –
CN(C)CCc1ncnc2c1ncn2[C@H]1C[C@H](O)[C@@H](CO)O1 | inactive | inactive | inactive | 3.94 | > 250 | – | – | – | – | – | – | – | – | – | – | – | –
CCCCN(/C=C/c1ncnc2c1ncn2[C@H]1C[C@H](O)[C@@H](CO)O1)CCCC | inactive | inactive | inactive | 4.07 | > 100 | – | – | – | – | – | – | – | – | – | – | – | –
OC[C@H]1O[C@@H](n2cnc3c(/C=C/N4CCCCC4)ncnc32)C[C@@H]1O | inactive | inactive | inactive | 4.28 | > 100 | – | – | – | – | – | – | – | – | – | – | – | –
CCN(/C=C/c1ncnc2c1ncn2[C@@H]1O[C@H](CO)[C@@H](O)[C@H]1O)CC | – | – | – | 5.40 | 8 | – | 6.00 | 6.17 | 6.09 | 5.66 | 5.64 | – | – | – | – | – | –
OC[C@H]1O[C@@H](n2cnc3c(CC4SCCS4)ncnc32)[C@H](O)[C@@H]1O | inactive | inactive | inactive | < 4.00 | > 100 | – | – | – | – | – | – | – | – | – | – | – | –
OC[C@H]1O[C@@H](n2cnc3c(CCSc4nc5ccccc5s4)ncnc32)[C@H](O)[C@@H]1O | inactive | inactive | inactive | < 4.00 | > 100 | – | – | – | – | – | – | – | – | – | – | – | –
OC[C@H]1O[C@@H](n2cnc3c(CCN4CCOCC4)ncnc32)C[C@@H]1O | inactive | inactive | inactive | 4.60 | > 100 | 13 | – | – | – | – | – | – | – | – | – | – | –
OC[C@H]1O[C@@H](n2cnc3c(CCN4CCOCC4)ncnc32)[C@H](O)[C@@H]1O | inactive | inactive | inactive | 5.22 | 31 | – | – | – | – | – | – | – | – | – | – | – | –
CN(/C=C/c1ncnc2c1ncn2[C@@H]1O[C@H](CO)[C@@H](O)[C@H]1O)Cc1ccccc1 | – | – | – | 6.47 | 1 | – | 5.64 | 6.11 | 6.24 | 5.68 | 5.44 | – | – | – | – | – | –
OC[C@H]1O[C@@H](n2cnc3c(CCN4CCCCC4)ncnc32)[C@H](O)[C@@H]1O | inactive | inactive | inactive | 4.43 | > 250 | – | – | – | – | – | – | – | – | – | – | – | –
O=c1[nH]c(=O)n([C@H]2C[C@H](O)[C@@H](CO)O2)cc1F [FLOXURIDINE] | – | – | – | – | – | – | 7.77 | – | – | 7.92 | 7.92 | – | – | – | – | – | –
CN(CCc1ncnc2c1ncn2[C@@H]1O[C@H](CO)[C@@H](O)[C@H]1O)Cc1ccccc1 | – | – | – | 4.96 | 132 | – | 5.24 | 5.23 | 4.75 | 5.10 | 4.95 | 1.08 | 0.95 | 0.94 | – | – | –
COC(=O)CSCCc1ncnc2c1ncn2[C@@H]1O[C@H](CO)[C@@H](O)[C@H]1O | inactive | inactive | inactive | 4.27 | > 100 | > 100 | – | – | – | – | – | – | – | – | – | – | –
CCN(CC)CCc1ncnc2c1ncn2[C@@H]1O[C@H](CO)[C@@H](O)[C@H]1O | – | – | – | 5.17 | 45 | – | 5.90 | 6.10 | 4.76 | 5.28 | 5.17 | 0.99 | 1.08 | 0.8 | 0.78 | 0.65 | 1.38
CCCCN(/C=C/c1ncnc2c1ncn2[C@@H]1O[C@H](CO)[C@@H](O)[C@H]1O)CCCC | – | – | – | 6.00 | 2 | – | 5.60 | 6.08 | 6.08 | 5.70 | 5.14 | – | – | – | – | – | –
CSCCc1ncnc2c1ncn2[C@@H]1O[C@H](CO)[C@@H](O)[C@H]1O | inactive | inactive | inactive | < 4.00 | > 100 | – | – | – | – | – | – | – | – | – | – | – | –
OC[C@H]1O[C@@H](n2cnc3c(/C=C/N4CCCCC4)ncnc32)[C@H](O)[C@@H]1O | – | – | – | 6.00 | 26 | 6 | 5.68 | 6.49 | 6.36 | 5.81 | 5.64 | – | – | – | – | – | –
OC[C@H]1O[C@@H](n2cnc3c(/C=C/N4CCOCC4)ncnc32)[C@H](O)[C@@H]1O | – | – | – | 5.30 | 23 | – | 5.62 | 6.39 | 6.51 | 5.64 | 5.35 | – | – | – | – | – | –
CN(C)/C=C/c1ncnc2c1ncn2[C@@H]1O[C@H](CO)[C@@H](O)[C@H]1O | – | – | – | 5.40 | 5 | – | 5.90 | 6.10 | 6.21 | 5.66 | 5.48 | – | – | – | – | – | –
C[C@@]1(O)[C@H](O)[C@@H](CO)O[C@H]1n1cnc2c(N)ncnc21 | – | – | – | 6.64 | > 100 | – | – | – | – | – | – | – | – | – | – | – | –
OC[C@H]1O[C@@H](n2cnc3c(CCSCc4ccccc4)ncnc32)[C@H](O)[C@@H]1O | inactive | inactive | inactive | < 4.00 | > 100 | – | – | – | – | – | – | – | – | – | – | – | –
